Data set [1] can be described thus: melting temperature; fluorescence melt of hairpins on a sequencing array, two-state fit, raised by 9.35 °C to match UV melts. To be noted: sodium 0.088 M. The method in brief:
(§1)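 Folding enthalpy and melting temperature come from bootstrapped two-state fits to Cy3 fluorescence of library hairpins carrying annealed Cy3 and quencher oligos on a sequenced MiSeq flow cell. Imaging was done in 50 mM Na-HEPES pH 8.0, 25 mM NaCl, stepping by 2.5 °C up to 60 °C, and signals were normalised to pre-quench Cy3 and to control constructs. Results of four replicates were combined by inverse variance, and fitted temperatures were raised by 9.35 °C to match UV melts.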

Data set [2] can be described thus: folding enthalpy; higher = less favourable; fluorescence melt of hairpins on a sequencing array, two-state fit. Particulars: sodium 0.088 M. In a few lines:
as §1

Take GGCCACGAAAGTGGGGCC ((((((....)))..))): the Tm in data set [1] is 60.3 °C. In addition, the folding enthalpy in data set [2] is -14.2 kcal/mol.

On to GGCCACGAAAGTGGTGCC ((((((....)))..))), for which the Tm in data set [1] is 49.9 °C. Also, the folding enthalpy in data set [2] is -12.7 kcal/mol.

As to GGCCACGAAAGTGTGGCC ((((((....)))..))), the Tm in data set [1] came out at 68.5 °C. Moreover, in data set [2], the folding enthalpy was -33.6 kcal/mol.

As for GGCCACGAAAGTGTTGCC ((((((....)))..))), the Tm in data set [1] amounted to 49.9 °C. Moreover, the folding enthalpy in data set [2] was -16.7 kcal/mol.

On to GGCCACTCGAAAGAGGCC (((..(((....)))))), for which the Tm in data set [1] worked out at 52.3 °C. Also, in data set [2], the folding enthalpy is -27.7 kcal/mol.

On to GGCCAGGGAAACCTGACC ((.((((....)))).)), for which, in data set [1], the Tm came to 48.3 °C. The folding enthalpy in data set [2] is -34.4 kcal/mol.

As for GGCCATACGAAAGTAGCC (((..(((....)))))), the Tm in data set [1] was determined as 38.7 °C. Besides, the folding enthalpy in data set [2] is -20.6 kcal/mol.

Consider GGCCATGCGAAAGCAGCC (((..(((....)))))), for which the Tm in data set [1] was determined as 48.4 °C. The folding enthalpy in data set [2] is -17.1 kcal/mol.

GGCCCAGGAAACCAGGCC ((((..(....)..)))): in data set [1], the Tm worked out at 47 °C. The folding enthalpy in data set [2] was -31.6 kcal/mol.

For GGCCCAGGAAACTGGACC ((.((((....)))).)), the Tm in data set [1] came out at 50.5 °C. The folding enthalpy in data set [2] was -32.8 kcal/mol.

Turning to GGCCCCCGAAAGGGAGCC (((.(((....))).))), in data set [1], the Tm worked out at 66.8 °C. For the same sequence, the folding enthalpy in data set [2] was -27.1 kcal/mol.

In the case of GGCCCCCGAAAGGGTGCC (((.(((....))).))), the Tm in data set [1] stood at 64.5 °C. Moreover, the folding enthalpy in data set [2] was -27.9 kcal/mol.

Regarding GGCCCCGAAAGGGTCGCC ((((((....)))..))), in data set [1], the Tm is 55.5 °C. In addition, the folding enthalpy in data set [2] is -16.1 kcal/mol.

For the sequence GGCCCCGAAAGGGTGCC ((((((....))).))), the Tm in data set [1] came to 66.1 °C. Further, the folding enthalpy in data set [2] is -23.3 kcal/mol.

For the sequence GGCCCCGCGAAAGCGGCC (((..(((....)))))), the Tm in data set [1] was 41 °C. Moreover, in data set [2], the folding enthalpy was -9.49 kcal/mol.

For the sequence GGCCCGCGAAAGCGAGCC (((.(((....))).))), in data set [1], the Tm was 67.2 °C. Further, the folding enthalpy in data set [2] is -31.3 kcal/mol.

As for GGCCCGGGAAACCAGGCC ((((.((....)).)))), the Tm in data set [1] was determined as 55.3 °C. For the same sequence, the folding enthalpy in data set [2] is -37.9 kcal/mol.

Take GGCCCGTCGAAAGACGCC (((..(((....)))))): in data set [1], the Tm worked out at 37 °C. Also, the folding enthalpy in data set [2] is -8.97 kcal/mol.

In the case of GGCCCTCGAAAGAGAGCC (((.(((....))).))), the Tm in data set [1] amounted to 53.3 °C. For the same sequence, in data set [2], the folding enthalpy is -46.6 kcal/mol.

Take GGCCGACCGAAAGGTGCC (((..(((....)))))): the Tm in data set [1] turned out to be 49.5 °C. For the same sequence, the folding enthalpy in data set [2] is -25.5 kcal/mol.

As to GGCCGACGAAAGTCCGCC (((.(((....))).))), the Tm in data set [1] was determined as 55.1 °C. For the same sequence, the folding enthalpy in data set [2] was -39 kcal/mol.

For GGCCGAGGAAACTCAGCC (((.(((....))).))), in data set [1], the Tm was 46.4 °C. The folding enthalpy in data set [2] was -32 kcal/mol.

In the case of GGCCGAGGAAACTTGGCC ((((.((....)).)))), the Tm in data set [1] came to 59.4 °C. The folding enthalpy in data set [2] was -49.1 kcal/mol.

For GGCCGCGAAAGCGCAGCC ((((((....)))..))), the Tm in data set [1] came to 58.4 °C. The folding enthalpy in data set [2] is -20.7 kcal/mol.

For the sequence GGCCGCTCGAAAGAGGCC (((..(((....)))))), the Tm in data set [1] was found to be 56.5 °C. Besides, the folding enthalpy in data set [2] is -48.5 kcal/mol.

GGCCGGCGAAAGCCAGCC (((.(((....))).))): the Tm in data set [1] was 68.1 °C. Moreover, the folding enthalpy in data set [2] was -22.4 kcal/mol.

Regarding GGCCGGCGAAAGCCCGCC (((.(((....))).))), in data set [1], the Tm came to 59.7 °C. Besides, the folding enthalpy in data set [2] is -29.9 kcal/mol.

In the case of GGCCGGGGAAACCCAGCC (((.(((....))).))), in data set [1], the Tm is 51.7 °C. Also, the folding enthalpy in data set [2] is -42.6 kcal/mol.

With GGCCGTACGAAAGTAGCC (((..(((....)))))), the Tm in data set [1] was found to be 42.3 °C. In addition, the folding enthalpy in data set [2] is -22.6 kcal/mol.

Consider GGCCGTCGAAAGACTGCC (((.(((....))).))), for which, in data set [1], the Tm came out at 56.8 °C. Besides, the folding enthalpy in data set [2] was -42.8 kcal/mol.

As for GGCCTAACGAAAGTTGCC (((..(((....)))))), the Tm in data set [1] worked out at 38.7 °C. For the same sequence, in data set [2], the folding enthalpy is -20.9 kcal/mol.

For GGCCTCCCGAAAGGGGCC (((..(((....)))))), in data set [1], the Tm was found to be 59.1 °C. Moreover, in data set [2], the folding enthalpy was -18.7 kcal/mol.

Consider GGCCTCCGAAAGGAGCC (((.(((....)))))), for which the Tm in data set [1] is 62.4 °C. The folding enthalpy in data set [2] was -16.5 kcal/mol.

For GGCCTCCGAAAGGATGCC (((.(((....))).))), the Tm in data set [1] was found to be 56.5 °C. In addition, the folding enthalpy in data set [2] is -37.2 kcal/mol.

On to GGCCTCGAAAGAGACGCC ((((((....)))..))), for which, in data set [1], the Tm stood at 47.7 °C. Besides, the folding enthalpy in data set [2] is -24.3 kcal/mol.

For the sequence GGCCTCGAAAGAGAGCC ((((((....))).))), the Tm in data set [1] is 58.1 °C. For the same sequence, in data set [2], the folding enthalpy is -37.5 kcal/mol.

In the case of GGCCTCGAAAGAGAGGCC ((((((....)))..))), the Tm in data set [1] stood at 66.9 °C. The folding enthalpy in data set [2] was -29.1 kcal/mol.
